Changes are numbered by the printed parent chain.
What was measured:
Details in all cases: stereoisomer not certain
OR7G2 = test system: T1, OR7G2
T1 sequence (whole entry): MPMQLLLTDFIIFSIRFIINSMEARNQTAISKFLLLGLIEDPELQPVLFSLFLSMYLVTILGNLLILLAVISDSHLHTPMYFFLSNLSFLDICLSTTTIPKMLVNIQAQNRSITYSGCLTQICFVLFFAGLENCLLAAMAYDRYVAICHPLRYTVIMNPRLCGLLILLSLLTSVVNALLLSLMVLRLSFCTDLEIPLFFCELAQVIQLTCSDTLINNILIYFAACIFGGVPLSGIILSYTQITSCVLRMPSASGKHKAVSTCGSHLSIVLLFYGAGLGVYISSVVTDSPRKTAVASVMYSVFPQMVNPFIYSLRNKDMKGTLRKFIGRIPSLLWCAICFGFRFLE
In short: (§1)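 Each receptor–molecule pair is labelled responsive or non-responsive (inactive) according to whether the original authors judged the measured signal statistically different from baseline. The data were taken from the main text and supplementary material of published papers and checked for typos and inconsistencies. Assay methods differed by source, with transient luciferase assays in mammalian cell lines being common.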

OR7G3 (Homo sapiens) = target: T2, OR7G3 (Homo sapiens) (UniProt Q8NG95)
T2 sequence (whole entry): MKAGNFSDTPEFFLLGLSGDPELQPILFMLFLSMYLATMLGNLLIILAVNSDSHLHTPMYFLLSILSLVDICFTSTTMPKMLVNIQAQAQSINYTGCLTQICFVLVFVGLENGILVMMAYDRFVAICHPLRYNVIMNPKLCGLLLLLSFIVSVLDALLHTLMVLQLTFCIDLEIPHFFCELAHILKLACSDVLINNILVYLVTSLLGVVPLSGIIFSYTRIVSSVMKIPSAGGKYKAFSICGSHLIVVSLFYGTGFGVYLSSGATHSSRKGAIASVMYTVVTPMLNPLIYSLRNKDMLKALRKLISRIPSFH
In short: as §1

OR7G3 M29V = test system: T3, OR7G3 M29V
T3 sequence (whole entry): T2 sequence (whole entry) with M29V
In short: as §1

OR8A1 (Homo sapiens) = target: T4, OR8A1 (Homo sapiens) (UniProt Q8NGG7)
T4 sequence (whole entry): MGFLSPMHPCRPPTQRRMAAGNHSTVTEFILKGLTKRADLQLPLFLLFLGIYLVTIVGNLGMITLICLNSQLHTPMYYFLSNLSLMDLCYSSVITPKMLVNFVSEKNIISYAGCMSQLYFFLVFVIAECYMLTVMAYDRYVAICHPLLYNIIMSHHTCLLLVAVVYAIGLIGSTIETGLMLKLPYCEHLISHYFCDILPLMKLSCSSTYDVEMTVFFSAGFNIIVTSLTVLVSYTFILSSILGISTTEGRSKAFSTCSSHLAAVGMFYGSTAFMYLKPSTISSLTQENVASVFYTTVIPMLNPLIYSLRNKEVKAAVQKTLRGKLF
In short: as §1

OR8B12 (Homo sapiens) = target: T5, OR8B12 (Homo sapiens) (UniProt Q8NGG6)
T5 sequence (whole entry): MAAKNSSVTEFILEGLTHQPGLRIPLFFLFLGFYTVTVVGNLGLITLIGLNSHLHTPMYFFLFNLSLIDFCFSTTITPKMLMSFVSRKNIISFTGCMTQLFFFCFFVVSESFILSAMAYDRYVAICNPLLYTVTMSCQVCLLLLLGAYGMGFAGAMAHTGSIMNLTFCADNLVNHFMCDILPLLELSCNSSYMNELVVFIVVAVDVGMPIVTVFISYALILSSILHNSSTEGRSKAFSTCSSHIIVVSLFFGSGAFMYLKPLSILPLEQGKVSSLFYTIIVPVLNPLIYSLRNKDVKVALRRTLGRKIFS
In short: as §1

OR8B2 (Homo sapiens) = target: T6, OR8B2 (Homo sapiens) (UniProt Q96RD0)
T6 sequence (whole entry): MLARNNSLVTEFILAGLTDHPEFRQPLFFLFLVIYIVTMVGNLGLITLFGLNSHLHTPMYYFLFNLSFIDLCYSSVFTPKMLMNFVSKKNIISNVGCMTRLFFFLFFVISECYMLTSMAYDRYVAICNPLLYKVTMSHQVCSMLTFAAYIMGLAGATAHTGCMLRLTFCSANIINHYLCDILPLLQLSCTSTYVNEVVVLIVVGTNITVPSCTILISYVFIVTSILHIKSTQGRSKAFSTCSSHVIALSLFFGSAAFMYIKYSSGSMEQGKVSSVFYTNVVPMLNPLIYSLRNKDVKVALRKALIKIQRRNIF
In short: as §1

OR8B2 L164F = test system: T7, OR8B2 L164F
T7 sequence (whole entry): T6 sequence (whole entry) with L164F
In short: as §1

OR8B2 S273F = test system: T8, OR8B2 S273F
T8 sequence (whole entry): T6 sequence (whole entry) with S273F
In short: as §1

OR8B3 (Homo sapiens) = target: T9, OR8B3 (Homo sapiens) (UniProt Q8NGG8)
T9 sequence (whole entry): T6 sequence (whole entry) with R24Q, I34V, T47I, N94Y, R100Q, T205I, T208M
In short: as §1

OR8B3 H20R Q24R M114I = test system: T10, OR8B3 H20R Q24R M114I
T10 sequence (whole entry): T6 sequence (whole entry) with H20R, I34V, T47I, N94Y, R100Q, M114I, T205I, T208M
In short: as §1

OR8B3 H20R Q24R Y113H = test system: T11, OR8B3 H20R Q24R Y113H
T11 sequence (whole entry): T6 sequence (whole entry) with H20R, I34V, T47I, N94Y, R100Q, Y113H, T205I, T208M
In short: as §1

OR8B3 H20R Q24R = test system: T12, OR8B3 H20R Q24R
T12 sequence (whole entry): T6 sequence (whole entry) with H20R, I34V, T47I, N94Y, R100Q, T205I, T208M
In short: as §1

OR8B4 (Homo sapiens) = target: T13, OR8B4 (Homo sapiens) (UniProt Q96RC9)
T13 sequence (whole entry): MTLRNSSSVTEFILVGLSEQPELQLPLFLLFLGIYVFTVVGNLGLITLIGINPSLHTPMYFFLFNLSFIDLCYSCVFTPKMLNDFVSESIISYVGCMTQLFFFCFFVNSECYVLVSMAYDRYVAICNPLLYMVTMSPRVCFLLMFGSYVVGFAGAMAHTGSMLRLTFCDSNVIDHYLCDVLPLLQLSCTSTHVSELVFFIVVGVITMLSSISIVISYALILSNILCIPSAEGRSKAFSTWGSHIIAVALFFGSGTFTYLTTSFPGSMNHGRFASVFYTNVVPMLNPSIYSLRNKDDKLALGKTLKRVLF
In short: as §1

OR8B4 = test system: T14, OR8B4
T14 sequence (whole entry): T13 sequence (whole entry) with E22G
In short: as §1

OR8B8 (Homo sapiens) = target: T15, OR8B8 (Homo sapiens) (UniProt Q15620)
T15 sequence (whole entry): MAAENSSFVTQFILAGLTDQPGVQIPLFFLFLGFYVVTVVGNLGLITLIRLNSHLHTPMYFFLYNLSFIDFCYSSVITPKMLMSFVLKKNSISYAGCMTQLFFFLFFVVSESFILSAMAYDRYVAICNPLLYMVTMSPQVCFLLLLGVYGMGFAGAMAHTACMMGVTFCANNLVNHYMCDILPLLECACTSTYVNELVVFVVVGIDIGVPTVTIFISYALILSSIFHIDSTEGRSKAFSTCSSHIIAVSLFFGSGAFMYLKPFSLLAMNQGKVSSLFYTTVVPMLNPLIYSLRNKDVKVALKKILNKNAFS
In short: as §1

OR8B8 L101P = test system: T16, OR8B8 L101P
T16 sequence (whole entry): T15 sequence (whole entry) with L101P
In short: as §1

OR8D1 (Homo sapiens) = target: T17, OR8D1 (Homo sapiens) (UniProt Q8WZ84)
T17 sequence (whole entry): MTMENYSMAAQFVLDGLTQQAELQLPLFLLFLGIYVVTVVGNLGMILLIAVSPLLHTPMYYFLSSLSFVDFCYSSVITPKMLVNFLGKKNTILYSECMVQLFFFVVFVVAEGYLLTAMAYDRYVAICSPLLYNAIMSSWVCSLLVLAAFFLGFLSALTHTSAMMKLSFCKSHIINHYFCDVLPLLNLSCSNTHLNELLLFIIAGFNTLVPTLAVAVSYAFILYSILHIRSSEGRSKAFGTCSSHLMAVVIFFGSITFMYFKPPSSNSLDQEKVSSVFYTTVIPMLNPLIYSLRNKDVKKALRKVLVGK
In short: as §1

OR8D1 C127G L194P = test system: T18, OR8D1 C127G L194P
T18 sequence (whole entry): T17 sequence (whole entry) with C127G, L194P
In short: as §1

OR8D1 L194P = test system: T19, OR8D1 L194P
T19 sequence (whole entry): T17 sequence (whole entry) with L194P
In short: as §1

Measured: odorant receptor agonist call

Cc1cnc(C)c(C)n1
inactive: all assays above

C=C(C)c1ccc(C)cc1
inactive: OR8D1 (Homo sapiens)

CCC=CCCC=CC=O
inactive: OR8D1 (Homo sapiens)

COC(=O)C(C)C
inactive: OR8D1 (Homo sapiens)

O=C1CCOc2ccccc21
active: OR8B2 (Homo sapiens)

C=CC(O)CCCCC (centres undefined)
inactive: OR8D1 (Homo sapiens)

CCCC(S)CCOC(C)=O (centres undefined)
inactive: all assays above

CCO
inactive: OR8D1 (Homo sapiens)

CCCc1ccc(O)c(OC)c1
inactive: OR8D1 (Homo sapiens)

CCC1OC(C)=C(O)C1=O (centres undefined)
inactive: all assays above

Reference: the M2OR odorant receptor database
